# Reference: PubChem BioAssay AID617 (SRMLSC, 2007)
# pIC50: −log10 of the molar value.
# Tested on: E. coli BW25113 ΔtolC growth inhibition, OD615
# Assay: E. coli ΔtolC antibacterial growth inhibition – strain BW25113 ΔtolC::kan, dose response (AID 617)
# Outline: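 system = E. coli BW25113 tolC deletion strain (ΔtolC::kan), whole bacterial cells | technique = optical density (absorbance) at 615 nm | dosing = compounds in serially diluted dose-response series | times = bacterial growth with compound for 20 h, 37 °C | evaluation = growth-inhibition IC50 from four-parameter logistic curve, bounds set to 0% and 100%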
row,Structure (SMILES),pIC50
1,Cn1c(=O)n(CCCOc2ccc(Br)cc2)c2ccccc21,4.86
2,CC1CCC2C(C1)c1sc(=O)[nH]c1SC2(C)C (stereo not given),5.11
3,Cc1nn(-c2nc3ccccc3n2Cc2ccccc2)c2c1C(=O)CC(C)(C)C2,5.07
4,COC(=O)c1cn(NC(=O)c2cnccn2)c(=O)c2ccccc12,5.61
5,Fc1ccc(C(c2ccc(F)cc2)N2CCN(C/C=C/c3ccccc3)CC2)cc1,5.04
6,CN1CCN(CC(=O)N2CCn3c4c(c5cc(C6CCCCC6)ccc53)CCCC42)CC1 (stereo not given),4.18
7,CCOc1cc(C)c(Cl)cc1S(=O)(=O)n1nnc2ccccc21,4.93
8,CCn1c(C(=O)N2CCC(C(=O)NCCCSC3CCCCC3)CC2)cc2sccc21,5.21
9,COc1ccc(C/C(O)=C(\C#N)c2nc3ccccc3s2)cc1,5.29
10,Clc1ccc(COC(Cn2ccnc2)c2ccc(Cl)cc2Cl)cc1 (stereo not given),5.64
11,Cc1oc2c(CN3CCCC3)c(O)ccc2c(=O)c1-c1ccc(Br)cc1,4.59
12,O=C(Nc1cccc(C(F)(F)F)c1)N1CCC(c2nc(-c3ccc(F)cc3)no2)CC1,5.43
13,Cc1ccccc1C1=NCC(=O)N(CC(=O)NCc2ccco2)c2sc3c(c21)CCCC3,4.54
14,CCn1c2ccccc2c2cc(NC(=O)c3ccco3)ccc21,5.05
15,CCCCN1C(=O)NC(=O)C2(Cc3c(nc4c(C)cccn4c3=O)N3CCc4ccccc4C32)C1=O (stereo not given),5.49
16,COc1ccc(Cn2c(=O)sc3ccccc32)cc1,4.21
17,Cc1cccc(N2CC(c3nc4ccccc4n3C)CC2=O)c1C (stereo not given),5.31
18,CCOC(=O)c1cccc(NC(=O)Nc2cc(OC)ccc2OC)c1,4.69
19,CCCCn1c(=O)n(Cc2cccc(F)c2)c(=O)c2c1ncn2Cc1ccco1,4.83
20,CCC(CC)c1nnc(NC(=O)c2c(-c3ccccc3)noc2C)s1,4.70
21,O=C(c1cc2nc(-c3ccco3)cc(C(F)(F)F)n2n1)N1CCN(c2ccc(F)cc2)CC1,4.99
22,CCCn1c(CN(Cc2ccccc2)Cc2ccccc2)nc2c1c(=O)n(C)c(=O)n2C,5.14

row,Structure (SMILES),pIC50
1,CCCC1=C(C(=O)OCC)C(c2cc(Cl)cc(OC)c2OCC(=O)OCC)NC(=O)N1 (stereo not given),4.61
2,Cc1ccc2cc(C(c3nnnn3C3CCCC3)N(Cc3cccnc3)Cc3ccco3)c(=O)[nH]c2c1 (stereo not given),4.86
3,C=CCOC(=O)C(C#N)c1nc2ccccc2nc1N1CCCC1 (stereo not given),5.06
4,Cc1nn(-c2ccc(F)cc2)c2sc(C(=O)N3CCCCCC3)cc12,4.70
5,CCCN(CCC)S(=O)(=O)c1ccc(C(=O)Nc2nnc(-c3cccc(OC)c3)o2)cc1,6.59
6,Cc1cc(C)c(C#N)c(SCc2ccc3c(c2)OCO3)n1,4.61
7,CCCCc1c(C)nn(-c2nnc3c4ccccc4n(CC)c3n2)c1C,5.75
8,Cc1ccccc1-c1nc(CN2CCC(C(=O)NCCC3=CCCCC3)CC2)c(C)o1,4.86
9,CC(C)c1ccc(-c2nnn(Cc3nc4ccccc4s3)n2)cc1,4.64
10,c1ccc2c(c1)CCN(c1nc3cc4c(cc3s1)OCCO4)C2,4.83
11,Cc1onc(-c2c(F)cccc2Cl)c1C(=O)Nc1nc2c(s1)CCCC2,4.71
12,COC(=O)c1ccc(NC(=O)CN2CCN(c3cccc(Cl)c3)CC2)cc1,4.66
13,COc1ccc(S(=O)(=O)Nc2ccccc2C(=O)NCc2ccco2)cc1Br,5.02
14,CCOC(=O)N1CCC(Nc2nc3ccccc3nc2NS(=O)(=O)c2ccc(Cl)cc2)CC1,5.26
15,N#Cc1cn(CCOc2ccccc2F)c2ccccc12,4.79
16,COc1ccc(Cl)cc1N1CCN(CCNC(=O)Nc2ccccc2C)CC1,4.36
17,CC1CC(C)CN(c2ncnc3c2cnn3Cc2ccc(Cl)cc2)C1 (stereo not given),5.22
18,CCSC(C)CC1C/C(=N/O)c2c(CC)noc2C1 (stereo not given),4.68
19,CC(C)(C)n1nnnc1C(c1cccs1)N1CCCc2ccccc21 (stereo not given),4.87
20,O=C(CSc1nnc2scc(-c3ccccc3)n12)Nc1nsc(-c2ccccc2)n1,4.88
21,CCOC(=O)Cc1ccc(NS(=O)(=O)c2ccc(SC)cc2)cc1,4.83
22,COc1cc2ccccc2cc1C(=O)Nc1ccc(S(=O)(=O)Nc2cc(C)on2)cc1,4.97

row,Structure (SMILES),pIC50
1,CC(=O)OCC1=C(C(=O)O)N2C(=O)[C@@H](NC(=O)Cc3cccs3)[C@H]2SC1,6.00
2,CCCCCc1cc(O)c2c(C)cc(=O)oc2c1,5.67
3,O=C(c1ccc2c(=O)n(C3CCCC3)c(=S)[nH]c2c1)N1CCN(C2CCCCC2)CC1,4.82
4,COc1cccc(Cn2c(Oc3cccc(C)c3)nc3c2c(=O)n(C)c(=O)n3C)c1,4.84
5,CCn1c(C(=O)N2CCC(Cc3ccccc3)CC2)cc2sccc21,4.99
6,CC(C)(C)C(=O)Cn1c(=N)n(Cc2ccccc2)c2ccccc21,4.76
7,CCOC(=O)Cc1nnc2c(Nc3ccccc3F)nc3nonc3n12,5.17
8,CC1CCc2nc(NC(=O)c3cc(C(C)(C)C)nn3C)sc2C1 (stereo not given),4.91
9,CC(=O)Nc1cccc(NC(=O)CSc2ncc(-c3ccc(Cl)cc3)n2Cc2ccco2)c1,5.52
10,CCOC(=O)c1c(NC(=O)CN2CCCCC2)sc2c1CCN(C(=O)OCC)C2,4.97
11,Cn1c(CSc2nnc(SCc3ccccc3)s2)nc2ccccc21,4.65
12,O=C(CSc1nc(O)c(C2CCCCC2)c(=O)[nH]1)Nc1ccc(Cl)cc1,5.06
13,CCCOC(=O)/C(C(N)=NCc1ccccc1)=C(\O)OCCC,4.79
14,Brc1ccc(-c2nc(-c3ccccc3)no2)o1,4.52
15,COC(=O)c1c(NC(=O)CCc2ccc(C)o2)sc(C)c1C,4.57
16,CCCCN(CCCC)C(=O)CSc1nnc(-c2cc(OC)c(OC)c(OC)c2)o1,4.56
17,O=c1[nH]c2ccc(S(=O)(=O)N3CCN(c4ccccc4F)CC3)cc2s1,4.24
18,N=c1c2c(-c3ccccc3)c(-c3ccccc3)n(Cc3ccco3)c2ncn1Cc1ccco1,5.36
19,Cc1ccnc(N2CCC(C(=O)Nc3cccc(C(F)(F)F)c3)CC2)n1,4.08
20,CC(C)COC(=O)NCCOC(=O)Nc1cccc(Cl)c1,4.71
21,Oc1ccc(Cl)cc1-c1cc(-c2ccccc2)n[nH]1,5.19
22,COc1ccc2[nH]c3c(=O)n(CCCCC(=O)N4CCCC4)c(=S)[nH]c3c2c1,6.12

row,Structure (SMILES),pIC50
1,CCCc1nc2sc3ccccc3c(=O)c2c(=O)n1Cc1ccco1,5.24
2,COc1cc(NS(=O)(=O)c2ccc(OC)c(C)c2C)c(OC)cc1Cl,4.78
3,CCOC(=O)c1sc2nc(CC(=O)OC)nc(N3CCN(c4ccccn4)CC3)c2c1C,4.60
4,CCOC(=O)c1sc(NC(=O)CSc2n[nH]c(-c3ccccc3)n2)c(C#N)c1C,5.77
5,Oc1c(CN2CCN(c3ccccn3)CC2)cc(Cl)c2cccnc12,4.94
6,Cc1oc(C(C)(C)C)cc1C(=O)Nc1ccc2c(c1)OCCO2,4.72
7,COc1cc(-c2nnc(SCc3ccccc3Cl)o2)cc(OC)c1OC,4.99
8,CC(C)c1ccc(OCc2ccc(C(=O)N3CCN(c4ccccn4)CC3)cc2)cc1,5.09
9,COc1ccc(CCNC(=O)c2cc3sc(Cl)cc3n2C)cc1OC,4.51
10,CCCCCCC(=O)N1CCC(c2nc3c(nnn3Cc3ccccc3Cl)c(=O)[nH]2)CC1,5.20
11,Fc1ccc(Br)cc1C1C=C(c2ccc(Br)s2)Nc2ncnn21 (stereo not given),5.28
12,c1ccc(-c2ccccc2-c2nc(-c3cccnc3)no2)cc1,4.86
13,O=C(CCC1CCCC1)c1c(O)c2ccccc2oc1=O,6.02
14,Cc1nc(N2CCN(Cc3ccc4c(c3)OCO4)CC2)c2oc3ccccc3c2n1,4.93
15,O=C1[C@H]2[C@@H](C(=O)N1c1cc(Cl)cc(Cl)c1)[C@]1(C(=O)Nc3ccccc31)N1CCC[C@@H]21,4.99
16,Cc1c(C(=O)OC2CCCC2C)[nH]c2c1C(=O)CCC2 (stereo not given),6.42
17,COc1ccccc1N1CCN(C(c2ccccc2Cl)c2nnnn2C(C)(C)C)CC1 (stereo not given),4.56
18,CCCc1nc(SCC(=O)N2CCCc3ccccc32)c2c(=O)n(C)c(=O)n(C)c2n1,4.94
19,CCOC(=O)C1CCN(C(=O)c2oc3ccc(S(=O)(=O)N4CCCCCC4)cc3c2C)CC1,4.67
20,Cc1cccc2cc(CN(Cc3ccco3)C(=O)NC3CCCCC3)c(=O)[nH]c12,4.83
21,COc1ccccc1-c1nnc(SC/C(O)=C(\C#N)c2nc3ccccc3[nH]2)n1C1CCCCC1,4.99
22,COc1cccc(-c2nnc(NC(=O)c3ccc(S(=O)(=O)N(CC(C)C)CC(C)C)cc3)o2)c1,6.04

row,Structure (SMILES),pIC50
1,Brc1ccc(CSc2nnc(-c3cnccn3)n2Cc2ccco2)cc1,4.20
2,CC(C)C(c1nnnn1C1CCCC1)N1CCCc2ccccc21 (stereo not given),4.80
3,COc1ccc(NS(=O)(=O)c2ccc3oc4ccccc4c3c2)cn1,5.25
4,N#CCSc1n[nH]c2nc3c(c(=O)n12)C1(CCCC1)Cc1ccccc1-3,5.38
5,C=C(C)COc1ccc(-c2n[nH]c(C)c2Oc2ccccc2OC)c(O)c1,5.08
6,COc1cccc(N2CC(C(=O)Nc3ccc(C(=O)OC(C)C)cc3)CC2=O)c1 (stereo not given),4.83
7,C#CCSc1nnc(-c2cccc3ccccc23)o1,4.91
8,Cc1nc2ncnn2c(N2CCN(C(c3ccccc3)c3ccccc3)CC2)c1C,5.16
9,COc1cccc(N2CCN(CC(=O)Nc3nc4c(s3)CC(C)CC4)CC2)c1 (stereo not given),4.98
10,CCc1cc2cc(C(=O)N3CCN(Cc4ccccc4)CC3)sc2s1,4.99
11,Cc1ccc(NC(=O)c2ccccc2O)cc1,4.80
12,O=C(Nc1ccc(C(F)(F)F)cc1Cl)c1ccc(Cn2cc(Br)cn2)o1,5.00
13,CC1(C)COCN1S(=O)(=O)c1ccc(C(=O)Nc2nnc(-c3ccc(Cl)s3)o2)cc1,> 6.70
14,CCOC(=O)CCSc1nc2c(c(C(F)(F)F)c1C#N)CCC2,4.86
15,COC(=O)c1sccc1NC(=O)c1ccc(Cl)s1,5.40
16,Cc1ccccc1-c1nnc(SCc2ccccc2F)o1,4.59
17,O=C(c1ccc(COc2ccccc2Cl)o1)N1CCN(c2ccccc2)CC1,5.06
18,Clc1ccc(Cn2ncc3c(NCc4ccco4)ncnc32)c(Cl)c1,4.27
19,CN1CCCN(C(=O)Cc2c(Cl)cccc2Cl)c2nc3ccccc3nc21,4.88
20,CCc1ccccc1N(C)C(=O)CCc1nc(-c2ccc(C)cc2)no1,4.86
21,COc1ccccc1N1CCN(C(c2ccc(Cl)cc2)c2nnnn2C(C)(C)C)CC1 (stereo not given),4.58
22,COc1ccc(Oc2cn[nH]c2-c2ccc(O)cc2O)cc1,5.10
